This test has as its target Methionine--tRNA ligase, mitochondrial (Homo sapiens) (UniProt Q96GW9). The test is described as follows: human mtMetRS tRNA charging inhibition – biochemical, radioactivity, round 1, selectivity assay for T. brucei MetRS inhibitor project, late-stage follow-up (AID 743061).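 Further: 0% = DMSO with full reaction and 100% = DMSO wells lacking tRNA.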 Particulars: recombinant human mtMetRS, [3H]Met tRNA charging, at 1 µM, stronger effect = higher value. The essentials:
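Material – recombinant human mitochondrial methionyl-tRNA synthetase (MetRS) · Input – 13 nM enzyme · Also added – 240 nM [3H]methionine with bulk E. coli tRNA acceptor · Compound dosing – 10 and 1 µM · Schedule – 15 min preincubation, 1 h reaction, room temperature · Detection – scintillation counts of TCA-precipitated charged tRNA on filters · Benchmarks – high DMSO, low without tRNA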
For the compound `O=C(NCc1nc2ccccc2[nH]1)C1=C[C@H](c2ccc3c(c2)OCO3)C[C@H](OCCCCO)O1`, the inhibition (in general, the drop in the measured response relative to a control, in per cent) was -10.7%.

For `CC1Cc2ccccc2N1C(=O)Cn1cc(C(=O)C(=O)N2CCOCC2)c2ccccc21` (stereo not given), the inhibition was -0.48%.

Consider `Cc1ccc2[nH]c3nc(SCC(=O)Nc4ccc(C(F)(F)F)cc4)nnc3c2c1`, for which the inhibition is -10%. In the case of `O=C(NCc1nc2ccccc2[nH]1)C1=C[C@@H](c2ccc3c(c2)OCO3)C[C@@H](OCCCCO)O1` it was -3.63%; in that of `COc1ccccc1-n1c(SCC(=O)Nc2ccc(Cl)cc2)nc(O)c(Cc2ccccc2)c1=O`, -31.6%. In the case of `O=C(Cn1cc(C(=O)C2CC2)c2ccccc21)Nc1cccc(C(F)(F)F)c1` it was 0.73%. Take `O=C(NCCc1nc2ccccc2[nH]1)c1ccc(Cl)c(Cl)c1`: the inhibition worked out at 2.38%. In the case of `CCCCn1c(CCNC(=O)c2ccc(F)cc2)nc2ccccc21` it was 3.64%; in that of `CCO[C@@H]1OC(C(=O)NCc2nc3ccccc3[nH]2)=C[C@H](c2ccc(Br)cc2)[C@H]1CCCO`, -4.89%. In the case of `COc1ccc(CCN(C(=O)c2cccc(F)c2)C2CC(=O)N(c3ccc(Br)cc3)C2=O)cc1` (stereo not given) it was -8.56%; in that of `O=C(NCc1nc2ccccc2[nH]1)C1=C[C@H](C2CC2)C[C@H](OCc2ccc(CO)cc2)O1`, 7.99%. In the case of `CCN(CC)C(=O)C(=O)c1cn(CC(=O)Nc2cccc(C(F)(F)F)c2)c2ccccc12` it was -0.41%; in that of `O=C(NCc1nc2ccccc2[nH]1)C1=C[C@H](c2csc3ccccc23)C[C@H](OCCCCO)O1`, -9.21%.

With `O=C(Cn1cc(C(=O)C(=O)N2CCOCC2)c2ccccc21)NCc1ccccc1`, the inhibition is -5.05%.

On to `O=C(CC=NOCc1ccc([N+](=O)[O-])cc1)Nc1ccc(Br)cc1`, for which the inhibition was -22.4%. Under `CCc1ccc2[nH]c3nc(SCC(=O)NCc4cccc(OC)c4)nnc3c2c1` stands -1.1%; under `CCN(CC)C(=O)C(=O)c1cn(CC(=O)N(CC)c2ccccc2)c2ccccc12`, 2.19%; under `Brc1cnc2nc(SCc3nc4ccccc4[nH]3)[nH]c2c1`, -21.5%. In the case of `COc1cccc(NC(=O)CSc2nnc3c(n2)[nH]c2ccc(C)cc23)c1` it was 49.7%; in that of `CC(C)(C)[C@H]1C=C(C(=O)NCc2nc3ccccc3[nH]2)O[C@@H](OCc2ccc(CO)cc2)C1`, -20.5%. In the case of `O=C(C(=O)N1CCOCC1)c1cn(CC(=O)N2CCCc3ccccc32)c2ccccc12` it was 8.2%; in that of `O=C(NNC(=O)c1cc(-c2ccc(Cl)c(Cl)c2)nc2ccccc12)Nc1ccccc1`, -17.1%; in that of `COc1ccc(NC(=O)CSc2nnc3c4cc(C)ccc4n(C)c3n2)cc1`, -0.75%. Regarding `COc1ccccc1NC(=O)CSc1nnc2c(n1)[nH]c1ccc(C)cc12`, the inhibition is -3.56%.

Consider `O=C(NCc1nc2ccccc2[nH]1)C1=C[C@@H](c2ccccc2)C[C@@H](OCc2ccc(CO)cc2)O1`, for which the inhibition was -16.8%. Under `O=C(Cn1cc(C(=O)C(=O)N2CCCC2)c2ccccc21)Nc1ccccc1` stands -7.71%; under `COc1cccc(NC(=O)C2CC(=O)n3c(nc4ccccc43)N2)c1` (stereo not given), 1.46%; under `O=C1CC(N(CCc2ccccc2)C(=S)Nc2ccccc2)C(=O)N1c1ccc(Br)cc1` (stereo not given), -25.5%. As for `COc1ccc(NC(=O)C2CC(=O)n3c(nc4ccccc43)N2)cc1` (stereo not given), the inhibition is -2.67%. `CCc1ccc2c(c1)c1nnc(SCC(=O)Nc3ccc4c(c3)OCO4)nc1n2C`: the inhibition is -9.7%. In the case of `O=C(Cn1cc(C(=O)c2ccco2)c2ccccc21)Nc1cccc(C(F)(F)F)c1` it was 2.74%; in that of `COc1ccc(CCN(C(=S)Nc2ccccc2)C2CC(=O)N(c3ccc(Cl)cc3)C2=O)cc1` (stereo not given), 10.6%; in that of `CCCCCCCCCC1NC(C(=O)O)Cc2c1[nH]c1ccccc21` (stereo not given), -2.41%.

`Clc1ccc(-c2nnc(SCc3nc4ccccc4[nH]3)o2)c(Cl)c1`: the inhibition was -3.17%. In the case of `Cc1ccc(CNC(=O)CSc2nnc3c(n2)[nH]c2ccc(C)cc23)cc1` it was 1.77%.

For the origin of these results see PubChem BioAssay AID743061 (The Scripps Research Institute Molecular Screening Center, 2013).
